# According to ChEMBL document CHEMBL5058577, “EUbOPEN Chemogenomics Library 2 (Multiplex)” (2022):
# Where “and” joins values, the source holds several entries; their conditions need not be identical. Identical values can stand only once.
# Tested on: HEK-293T
# Test: Multiplex assay against HEK293T
# Assay type: toxicity, cell-based
# Details: human
# Summary of the method: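 Four dyes were applied at seeding to live cells: Hoechst33342, BioTracker Green Microtubule Cytoskeleton Dye, MitoTracker Red and Annexin V Alexa Fluor 680. Imaging after compound addition used a CQ1 microscope at 37°C and 5% CO2. CellPathfinder machine-learning gating then sorted cells into Hoechst high-intensity objects or normal cells, normal cells into healthy, pyknosed or fragmented nuclei, and pyknosed cells into mitotic or apoptotic, with tubulin, mitochondrial-mass and membrane-permeability phenotypes given as per cents of healthy-nucleus cells.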
# [1] = 12 h, 1 µM, compound concentration 1 uM, replicate 1
# [2] = 12 h, 1 µM, compound concentration 1 uM, replicate 2
# [3] = 12 h, 10 µM, compound concentration 10 uM, replicate 1
# [4] = 12 h, 10 µM, compound concentration 10 uM, replicate 2
# [5] = 24 h, 1 µM, compound concentration 1 uM, replicate 1
# [6] = 24 h, 1 µM, compound concentration 1 uM, replicate 2
# [7] = 24 h, 10 µM, compound concentration 10 uM, replicate 1
# [8] = 24 h, 10 µM, compound concentration 10 uM, replicate 2
# [9] = 48 h, 1 µM, compound concentration 1 uM, replicate 1
# [10] = 48 h, 1 µM, compound concentration 1 uM, replicate 2
# [11] = 48 h, 10 µM, compound concentration 10 uM, replicate 1
# [12] = 48 h, 10 µM, compound concentration 10 uM, replicate 2
compound,measurement,setting,value
CN1CCN(c2nc3cc(C(F)(F)F)ccc3n3cccc23)CC1.O=C(O)/C=C\C(=O)O.O=C(O)/C=C\C(=O)O,Population Apoptotic (%),[1],37%
same,Population Fragmented Nuclei (%),[1],5%
same,Population Healthy Nuclei (%),[1],80%
same,Population Hoechst High Intensity Objects (%),[1],10%
same,Population Membrane Permeable-Phenotype (%),[1],0%
same,Population Mitochondria Different-Phenotype (%),[1],48%
same,Population Mitotic Cells (%),[1],62%
same,Population Normal (%),[1],89%
same,Population Pyknosed Nuclei (%),[1],13%
same,Population Tubulin-Different-Phenotype (%),[1],33%
same,Total Cell Count,[1],438
same,Population Apoptotic (%),[2],53%
same,Population Fragmented Nuclei (%),[2],8%
same,Population Healthy Nuclei (%),[2],77%
same,Population Hoechst High Intensity Objects (%),[2],5%
same,Population Mitochondria Different-Phenotype (%),[2],76%
same,Population Mitotic Cells (%),[2],46%
same,Population Normal (%),[2],94%
same,Population Pyknosed Nuclei (%),[2],14%
same,Population Tubulin-Different-Phenotype (%),[2],35%
same,Total Cell Count,[2],332
same,Population Apoptotic (%),[3],68%
same,Population Fragmented Nuclei (%),[3],7%
same,Population Healthy Nuclei (%),[3],76%
same,Population Hoechst High Intensity Objects (%),[3],14%
same,Population Membrane Permeable-Phenotype (%),[3],0%
same,Population Mitochondria Different-Phenotype (%),[3],73%
same,Population Mitotic Cells (%),[3],31%
same,Population Normal (%),[3],85%
same,Population Pyknosed Nuclei (%),[3],15%
same,Population Tubulin-Different-Phenotype (%),[3],64%
same,Total Cell Count,[3],396
same,Population Apoptotic (%),[4],64%
same,Population Fragmented Nuclei (%),[4],5%
same,Population Hoechst High Intensity Objects (%),[4],9%
same,Population Mitochondria Different-Phenotype (%),[4],89%
same,Population Mitotic Cells (%),[4],35%
same,Population Normal (%),[4],90%
same,Population Pyknosed Nuclei (%),[4],18%
same,Population Tubulin-Different-Phenotype (%),[4],66%
same,Total Cell Count,[4],286
same,Population Apoptotic (%),[5],33%
same,Population Fragmented Nuclei (%),[5],9%
same,Population Healthy Nuclei (%),[5],81%
same,Population Hoechst High Intensity Objects (%),[5],6%
same,Population Membrane Permeable-Phenotype (%),[5],1%
same,Population Mitochondria Different-Phenotype (%),[5],30%
same,Population Mitotic Cells (%),[5],66%
same,Population Normal (%),[5],93%
same,Population Pyknosed Nuclei (%),[5],9%
same,Population Tubulin-Different-Phenotype (%),[5],24%
same,Total Cell Count,[5],557
same,Population Apoptotic (%),[6],54%
same,Population Fragmented Nuclei (%),[6],6%
same,Population Healthy Nuclei (%),[6],83%
same,Population Membrane Permeable-Phenotype (%),[6],0%
same,Population Mitochondria Different-Phenotype (%),[6],50%
same,Population Mitotic Cells (%),[6],45%
same,Population Pyknosed Nuclei (%),[6],10%
same,Population Tubulin-Different-Phenotype (%),[6],25%
same,Total Cell Count,[6],390
same,Population Apoptotic (%),[7],41%
same,Population Fragmented Nuclei (%),[7],8%
same,Population Healthy Nuclei (%),[7],77%
same,Population Hoechst High Intensity Objects (%),[7],9%
same,Population Membrane Permeable-Phenotype (%),[7],0%
same,Population Mitochondria Different-Phenotype (%),[7],65%
same,Population Mitotic Cells (%),[7],58%
same,Population Normal (%),[7],90%
same,Population Pyknosed Nuclei (%),[7],13%
same,Population Tubulin-Different-Phenotype (%),[7],62%
same,Total Cell Count,[7],490
same,Population Apoptotic (%),[8],63%
same,Population Fragmented Nuclei (%),[8],10%
same,Population Healthy Nuclei (%),[8],78%
same,Population Hoechst High Intensity Objects (%),[8],7%
same,Population Mitochondria Different-Phenotype (%),[8],79%
same,Population Mitotic Cells (%),[8],36%
same,Population Normal (%),[8],92%
same,Population Pyknosed Nuclei (%),[8],10%
same,Population Tubulin-Different-Phenotype (%),[8],58%
same,Total Cell Count,[8],378
same,Population Apoptotic (%),[9],20%
same,Population Fragmented Nuclei (%),[9],13%
same,Population Healthy Nuclei (%),[9],78%
same,Population Hoechst High Intensity Objects (%),[9],3%
same,Population Membrane Permeable-Phenotype (%),[9],2%
same,Population Mitochondria Different-Phenotype (%),[9],17%
same,Population Mitotic Cells (%),[9],79%
same,Population Normal (%),[9],96%
same,Population Pyknosed Nuclei (%),[9],7%
same,Population Tubulin-Different-Phenotype (%),[9],17%
same,Total Cell Count,[9],915
same,Population Apoptotic (%),[10],37%
same,Population Healthy Nuclei (%),[10],79%
same,Population Hoechst High Intensity Objects (%),[10],5%
same,Population Membrane Permeable-Phenotype (%),[10],0%
same,Population Mitochondria Different-Phenotype (%),[10],42%
same,Population Mitotic Cells (%),[10],62%
same,Population Normal (%),[10],94%
same,Population Tubulin-Different-Phenotype (%),[10],21%
same,Total Cell Count,[10],535
same,Population Apoptotic (%),[11],50%
same,Population Fragmented Nuclei (%),[11],15%
same,Population Healthy Nuclei (%),[11],75%
same,Population Hoechst High Intensity Objects (%),[11],10%
same,Population Membrane Permeable-Phenotype (%),[11],2%
same,Population Mitochondria Different-Phenotype (%),[11],41%
same,Population Mitotic Cells (%),[11],50%
same,Population Normal (%),[11],89%
same,Population Pyknosed Nuclei (%),[11],8%
same,Population Tubulin-Different-Phenotype (%),[11],44%
same,Total Cell Count,[11],672
same,Population Apoptotic (%),[12],52%
same,Population Fragmented Nuclei (%),[12],11%
same,Population Healthy Nuclei (%),[12],77%
same,Population Hoechst High Intensity Objects (%),[12],12%
same,Population Membrane Permeable-Phenotype (%),[12],0%
same,Population Mitochondria Different-Phenotype (%),[12],65%
same,Population Mitotic Cells (%),[12],47%
same,Population Normal (%),[12],87%
same,Population Pyknosed Nuclei (%),[12],10%
same,Population Tubulin-Different-Phenotype (%),[12],56%
same,Total Cell Count,[12],472
CC(=O)O[C@H]1C(=O)[C@@]2(C)[C@H]([C@H](OC(=O)c3ccccc3)[C@]3(O)C[C@H](OC(=O)[C@H](O)[C@@H](NC(=O)c4ccccc4)c4ccccc4)C(C)=C1C3(C)C)[C@]1(OC(C)=O)CO[C@@H]1C[C@@H]2O [PACLITAXEL],Population Apoptotic (%),[3],41% and 51%
same,Population Fragmented Nuclei (%),[3],7% and 4%
same,Population Healthy Nuclei (%),[3],74% and 79%
same,Population Hoechst High Intensity Objects (%),[3],16% and 12%
same,Population Membrane Permeable-Phenotype (%),[3],0%
same,Population Mitochondria Different-Phenotype (%),[3],79% and 70%
same,Population Mitotic Cells (%),[3],58% and 48%
same,Population Normal (%),[3],83% and 87%
same,Population Pyknosed Nuclei (%),[3],17% and 15%
same,Population Tubulin-Different-Phenotype (%),[3],11% and 9%
same,Population Apoptotic (%),[4],56% and 47%
same,Population Fragmented Nuclei (%),[4],5% and 2%
same,Population Healthy Nuclei (%),[4],64% and 75%
same,Population Hoechst High Intensity Objects (%),[4],14%
same,Population Mitochondria Different-Phenotype (%),[4],84% and 85%
same,Population Mitotic Cells (%),[4],43% and 52%
same,Population Normal (%),[4],85%
same,Population Pyknosed Nuclei (%),[4],29% and 22%
same,Population Tubulin-Different-Phenotype (%),[4],16% and 17%
same,Population Apoptotic (%),[7],35% and 34%
same,Population Fragmented Nuclei (%),[7],10% and 9%
same,Population Healthy Nuclei (%),[7],70% and 73%
same,Population Hoechst High Intensity Objects (%),[7],16% and 14%
same,Population Membrane Permeable-Phenotype (%),[7],0%
same,Population Mitochondria Different-Phenotype (%),[7],72% and 68%
same,Population Mitotic Cells (%),[7],64% and 65%
same,Population Normal (%),[7],83% and 85%
same,Population Pyknosed Nuclei (%),[7],18% and 16%
same,Population Tubulin-Different-Phenotype (%),[7],8% and 7%
same,Population Apoptotic (%),[8],47% and 55%
same,Population Fragmented Nuclei (%),[8],8% and 7%
same,Population Healthy Nuclei (%),[8],75%
same,Population Hoechst High Intensity Objects (%),[8],15%
same,Population Mitochondria Different-Phenotype (%),[8],82% and 75%
same,Population Mitotic Cells (%),[8],52% and 44%
same,Population Normal (%),[8],84%
same,Population Pyknosed Nuclei (%),[8],17%
same,Population Tubulin-Different-Phenotype (%),[8],16% and 11%
same,Population Apoptotic (%),[11],29% and 38%
same,Population Fragmented Nuclei (%),[11],15% and 10%
same,Population Healthy Nuclei (%),[11],68% and 75%
same,Population Hoechst High Intensity Objects (%),[11],11% and 10%
same,Population Membrane Permeable-Phenotype (%),[11],0%
same,Population Mitochondria Different-Phenotype (%),[11],64% and 60%
same,Population Mitotic Cells (%),[11],70% and 62%
same,Population Normal (%),[11],88% and 89%
same,Population Pyknosed Nuclei (%),[11],15% and 14%
same,Population Tubulin-Different-Phenotype (%),[11],2% and 6%
same,Population Apoptotic (%),[12],69% and 57%
same,Population Fragmented Nuclei (%),[12],13%
same,Population Healthy Nuclei (%),[12],70% and 73%
same,Population Mitochondria Different-Phenotype (%),[12],70% and 68%
same,Population Mitotic Cells (%),[12],30% and 42%
same,Population Pyknosed Nuclei (%),[12],19% and 13%
same,Population Tubulin-Different-Phenotype (%),[12],11%
